ChEMBL document CHEMBL1157612, “Synthesis and biological activities of 2-amino-1-arylidenamino imidazoles as orally active anticancer agents” (J Med Chem, 2010)
One block for each compound: values may come before it. Active and inactive are the calls of the source. The rule behind the calls is not given here.

How the values were obtained:
NUGC-3 [1] = experiment: Anticancer activity against human NUGC3 cells after 72 hrs by MTS/PMS assay; format: functional, cell-based; details: NUGC-3, 72 h
Summary of the method: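 NUGC-3 gastric cancer cells seeded 4500/well, grown 24 h at 37 °C, 5% CO2, then exposed 72 h to a concentration series, duplicate wells per concentration, final DMSO ≤0.3%. Controls were actinomycin D 10 nM and 0.3% DMSO vehicle. Viability read colorimetrically by MTS/PMS. IC50 is the concentration giving 50% growth inhibition, reported as mean of triplicate wells from at least three experiments.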

MKN-45 [2] = experiment: Ex vivo antiproliferative activity against human MKN45 cells xenografted in nude mouse assessed as BrdU incorporation into DNA at 10 ug/mL after 96 hrs by immunostaining; format: functional, cell-based
Summary of the method: (§1)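 MKN-45 or SW-480 cells (1 × 10^6) grown subcutaneously in nude mice to ~1 cm3; tumors cut into 1–2 mm pieces and histocultured on gelatin gels in MEM/DMEM with 10% FBS at 37 °C. After 3 days, exposed 96 h to 0.0001–10 μg/mL, then 40 μM BrdU for 48 h. Fixed, paraffin-sectioned, BrdU-immunostained with hematoxylin counterstain. Labeling index = BrdU-positive/total tumor cells; IC50 taken as concentration halving LI.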

SW480 [3] = experiment: Ex vivo antiproliferative activity against human SW480 cells xenografted in nude mouse assessed as BrdU incorporation into DNA at 10 ug/mL after 96 hrs by immunostaining; format: functional, cell-based; summary of the method: as §1
MKN-45 [4] = experiment: Ex vivo apoptotic activity in human MKN45 cells xenografted in nude mouse assessed as DNA fragmentation at 10 ug/mL after 96 hrs by immunostaining; format: functional, cell-based
MKN-45 [5] = experiment: Ex vivo antiproliferative activity against human MKN45 cells xenografted in nude mouse assessed as drug concentration reducing 50% of BrdU labeling index after 96 hrs by immunostaining; format: functional, cell-based; details: MKN-45, 96 h; summary of the method: as §1
P388 [6] = experiment: Anticancer activity against mouse P388 cells xenografted in DBA/2J mouse assessed as increase in mouse life span at 200 mg/kg, po administered daily for 9 consecutive days; format: functional
Summary of the method: (§2)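 Female DBA/2J mice, 5 weeks old, each given 1 × 10^6 P388 cells iv. Oral dosing by gavage (0.1 mL) started one day after inoculation. Compound was dissolved in DMSO and diluted in 0.5% carboxymethyl cellulose (final DMSO <0.5%). Groups of 7–8 mice; vehicle-only controls. Survival checked twice daily. Result is percentage increase in median survival time relative to the control group.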

NUGC-3 [7] = experiment: Induction of microtubule arrangement aberration in human NUGC3 cells assessed as appearance of tubulin at 1 uM after 16 hrs FITC analysis; format: functional, cell-based
Summary of the method: (§3)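 NUGC-3 cells exposed to 1 μM for 16 h, then fixed in 4% formaldehyde 10 min and blocked with BSA. Stained with monoclonal anti-β-tubulin (1:200, 4 °C overnight) followed by FITC anti-mouse IgG (1:300, 1 h), and for DNA with Hoechst 33258 (1 μg/mL in 0.1% Triton X-100, 5 min). Imaged by confocal laser-scanning microscopy. DMSO vehicle control included.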

NUGC-3 [8] = experiment: Induction of apoptosis in human NUGC3 cells assessed as DNA fragmentation at 1 uM after 16 hrs by Hoechst 33258 staining-based confocal laser-scanning microscopy; format: functional, cell-based; summary of the method: as §3
MKN-45 [9] = experiment: Ex vivo antiproliferative activity against human MKN45 cells xenografted in nude mouse assessed as BrdU incorporation into DNA after 96 hrs by immunostaining; format: functional, cell-based; summary of the method: as §1
SW480 [10] = experiment: Ex vivo antiproliferative activity against human SW480 cells xenografted in nude mouse assessed as BrdU incorporation into DNA after 96 hrs by immunostaining; format: functional, cell-based; summary of the method: as §1
P388 [11] = experiment: Anticancer activity against mouse P388 cells xenografted in po dosed DBA/2J mouse assessed as increase in mouse life span administered daily for 9 consecutive days; format: functional, organism-based
Summary of the method: (§4)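 Female DBA/2J mice, 5 weeks old, inoculated iv with 1 × 10^6 P388 cells each; dosing began one day later, 7–8 mice per group. Compound in DMSO diluted into 0.5% carboxymethyl cellulose (final DMSO <0.5%). Regimens: iv 2.5 or 7.5 (mg/kg)/day for 4 days; po gavage (0.1 mL) 25–200 (mg/kg)/day for 9 days. Vehicle-only controls. Survival checked twice daily; increase in life span computed from median survival time normalized to controls.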

P388 [12] = experiment: Anticancer activity against mouse P388 cells xenografted in iv dosed DBA/2J mouse assessed as increase in mouse life span administered daily for 4 consecutive; format: functional, organism-based; summary of the method: as §4
Mus musculus [13] = experiment: Toxicity in DBA/2J mouse xenografted with mouse P388 cells assessed as body weight loss at 25 to 200 mg/kg, po administered daily for 9 consecutive days; format: organism-based; design: dose 25-200 mg/kg, route oral; details: in vivo
Mus musculus [14] = experiment: Toxicity in DBA/2J mouse xenografted with mouse P388 cells assessed as body weight loss at 2.5 to 7.5 mg/kg, iv administered daily for 4 consecutive days; format: organism-based; design: dose 2.5-7.5 mg/kg, route intravenous; details: in vivo
P388 [15] = experiment: Anticancer activity against mouse P388 cells xenografted in DBA/2J mouse assessed as increase in mouse life span at 25 mg/kg, po administered daily for 9 consecutive days; format: functional; summary of the method: as §2
P388 [16] = experiment: Anticancer activity against mouse P388 cells xenografted in DBA/2J mouse assessed as increase in mouse life span at 100 mg/kg, po administered daily for 9 consecutive days; format: functional; summary of the method: as §2
P388 [17] = experiment: Anticancer activity against mouse P388 cells xenografted in DBA/2J mouse assessed as increase in mouse life span at 2.5 mg/kg, iv administered daily for 4 consecutive days; format: functional
Summary of the method: (§5)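 Female DBA/2J mice, 5 weeks old, each inoculated iv with 1 × 10^6 P388 cells (grown in RPMI 1640 with nonessential amino acids, 50 μM 2-mercaptoethanol, 10% FBS). Compound was given iv starting one day after inoculation. Groups of 7–8 mice plus vehicle controls, monitored twice daily. Percentage increase in life span calculated from median survival time, normalised to controls.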

NUGC-3 [18] = experiment: Induction of apoptosis in human NUGC3 cells assessed as DNA fragmentation at 100 nM by ethidium bromide staining-based agarose gel electrophoresis; format: functional, cell-based
[19] = Inhibition of bovine brain tubulin polymerization by turbidity assay; design: species or system Bos taurus
Bos taurus [20] = organism: Bos taurus; experiment: Displacement of [3H]colchicine from bovine brain tubulin at 25 uM after 1 hr by scintillation counting
Bos taurus [21] = organism: Bos taurus; experiment: Displacement of [3H]colchicine from bovine brain tubulin after 1 hr by scintillation counting
P388 [22] = experiment: Anticancer activity against mouse P388 cells xenografted in DBA/2J mouse assessed as increase in mouse life span at 7.5 mg/kg, iv administered daily for 4 consecutive days; format: functional; summary of the method: as §5

SMILES: Nc1nc(-c2ccsc2)cn1/N=C/c1ccc(Cl)cc1
IC50 (NUGC-3 [1]): 50 nM

SMILES: Nc1nc(-c2ccccc2)cn1/N=C/c1ccc(Br)cc1
IC50 (NUGC-3 [1]): 580 nM

SMILES: Nc1nc(-c2ccccc2)cn1/N=C/c1ccccc1
IC50 (NUGC-3 [1]): 840 nM

SMILES: Nc1nc(-c2cccs2)cn1/N=C/c1ccc(Cl)cc1
IC50 (NUGC-3 [1]): 80 nM

SMILES: COc1ccccc1-c1cn(/N=C/c2ccc(Cl)cc2)c(N)n1
IC50 (NUGC-3 [1]): 5200 nM

SMILES: Nc1nc(-c2ccccc2)cn1/N=C/c1ccc(C(F)(F)F)cc1
IC50 (NUGC-3 [1]): 5770 nM

SMILES: Nc1nc(-c2ccccc2)cn1/N=C/c1ccnc2ccccc12
IC50 (NUGC-3 [1]): > 10000 nM

SMILES: Cc1ccsc1/C=N/n1cc(-c2ccccc2)nc1N
IC50 (NUGC-3 [1]): 910 nM

SMILES: Nc1nc(-c2ccc(Cl)s2)cn1/N=C/c1ccc(Cl)cc1
IC50 (NUGC-3 [1]): 3280 nM

SMILES: COc1cc2c(c(OC)c1OC)-c1ccc(OC)c(=O)cc1[C@@H](NC(C)=O)CC2 [COLCHICINE]
IC50 (NUGC-3 [1]): 10 nM

SMILES: Nc1nc(-c2ccc(-c3ccccc3)cc2)cn1/N=C/c1ccc(Cl)cc1
IC50 (NUGC-3 [1]): > 10000 nM

SMILES: Nc1nc(-c2nccs2)cn1/N=C/c1ccc(Cl)cc1
IC50 (NUGC-3 [1]): 510 nM

SMILES: Nc1nc(-c2ccccc2)cn1/N=C/c1ccc(F)cc1
Activity (MKN-45 [2]): Active
Activity (SW480 [3]): Active
Activity (MKN-45 [4]): Active
IC50 (MKN-45 [5]): 34000 nM
Activity (P388 [6]): 110%
IC50 (NUGC-3 [1]): 50 nM

SMILES: Nc1nc(-c2ccccc2)cn1/N=C/c1ccc(Cl)cc1
Activity (NUGC-3 [7]): Active
Activity (NUGC-3 [8]): Active
Activity (MKN-45 [9]): Dose-dependent effect
Activity (SW480 [10]): Dose-dependent effect
IC50 (MKN-45 [5]): 13000 nM
Activity (P388 [11]): Dose-dependent effect
Activity (P388 [12]): Dose-dependent effect
Activity (Mus musculus [13]): Non-toxic
Activity (Mus musculus [14]): Non-toxic
Activity (P388 [15]): 14%
Activity (P388 [16]): 71%
Activity (P388 [6]): 114%
Activity (P388 [17]): 17%
IC50 (NUGC-3 [1]): 60 nM
Activity (NUGC-3 [18]): Active
IC50 [19]: 2650 nM
Activity (Bos taurus [20]): Active
Activity (Bos taurus [21]): Dose-dependent effect
Activity (P388 [22]): 100%

SMILES: Nc1nc(-c2ccccc2)cn1/N=C/c1cccc(Cl)c1Cl
IC50 (NUGC-3 [1]): 5120 nM

SMILES: Nc1nc(-c2ccccc2)c(-c2ccccc2)n1/N=C/c1ccc(Cl)cc1
IC50 (NUGC-3 [1]): > 10000 nM

SMILES: Nc1nc(-c2ccccn2)cn1/N=C/c1ccc(Cl)cc1
IC50 (NUGC-3 [1]): 310 nM

SMILES: Nc1nc(-c2ccccc2)cn1/N=C/c1ccc(Cl)c(Cl)c1
IC50 (NUGC-3 [1]): 740 nM

SMILES: Nc1nc(-c2cccnc2)cn1/N=C/c1ccc(F)cc1
IC50 (NUGC-3 [1]): 60 nM

SMILES: Nc1nc(-c2ccccc2)cn1/N=C/c1ccccc1Cl
IC50 (NUGC-3 [1]): 3970 nM

IC50 [19]: 270 nM
Activity (Bos taurus [20]): Active
Activity (Bos taurus [21]): Dose-dependent effect
SMILES: Nc1nc(-c2cccnc2)cn1/N=C/c1ccc(Cl)cc1
IC50 (NUGC-3 [1]): 230 nM
Activity (NUGC-3 [18]): Active
